Measured values as given in ChEMBL document CHEMBL4477177, “Antituberculosis Activity of a Naturally Occurring Flavonoid, Isorhamnetin” (J Nat Prod, 2016).
Converted amounts (≈) assume the structure as drawn. The source made the active and inactive calls. The rule behind the calls is not given here.

Experiments:
[1] = biological target: Mitogen-activated protein kinase; ERK1/ERK2 (Homo sapiens) (UniProt P27361+P28482); experiment: Downregulation of ERK1/2 phosphorylation in IFN-gamma-induced human MRC5 cells at 20 uM pretreated for 1 hr followed by IFN-gamma stimulation for 3 hrs by Western blot analysis; type: cell-based
Sequence of Mitogen-activated protein kinase; ERK1/ERK2 (Homo sapiens) (P27361 whole entry, looked up): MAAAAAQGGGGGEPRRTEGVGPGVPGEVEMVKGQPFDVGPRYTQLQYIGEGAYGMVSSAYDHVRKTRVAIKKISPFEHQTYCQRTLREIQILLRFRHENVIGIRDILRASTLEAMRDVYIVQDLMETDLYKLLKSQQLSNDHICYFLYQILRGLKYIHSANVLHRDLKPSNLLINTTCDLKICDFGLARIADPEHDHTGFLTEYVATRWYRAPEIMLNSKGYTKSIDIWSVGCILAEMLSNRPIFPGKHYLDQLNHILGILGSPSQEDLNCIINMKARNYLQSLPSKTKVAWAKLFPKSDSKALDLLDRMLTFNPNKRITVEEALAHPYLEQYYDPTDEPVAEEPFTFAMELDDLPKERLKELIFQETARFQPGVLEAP
Sequence of Mitogen-activated protein kinase; ERK1/ERK2 (Homo sapiens) (P28482 whole entry, looked up): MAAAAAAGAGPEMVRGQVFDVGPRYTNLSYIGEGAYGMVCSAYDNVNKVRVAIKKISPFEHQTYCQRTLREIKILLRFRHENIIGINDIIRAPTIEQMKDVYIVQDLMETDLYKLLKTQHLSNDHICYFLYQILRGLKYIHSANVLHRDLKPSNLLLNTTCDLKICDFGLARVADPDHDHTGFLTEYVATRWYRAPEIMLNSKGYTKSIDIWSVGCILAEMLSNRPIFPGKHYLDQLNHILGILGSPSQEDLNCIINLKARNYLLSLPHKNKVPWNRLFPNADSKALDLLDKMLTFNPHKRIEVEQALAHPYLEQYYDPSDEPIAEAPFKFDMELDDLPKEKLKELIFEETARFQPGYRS
Outline: (§1)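 MRC-5 cells pretreated with 20 μM agent for 1 h, then 20 ng/mL IFN-γ for 3 h. Cytoplasmic lysates prepared; 20 μg protein run on 10% SDS-PAGE and transferred to PVDF. Membranes blocked in 5% BSA/TBST and probed overnight at 4 °C with phospho-specific and total MAPK antibodies. β-Actin used as loading control.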

[2] = biological target: T1, MAP kinase p38 (Homo sapiens) (UniProt O15264+Q15759+Q16539+P53778); experiment: Downregulation of p38 phosphorylation in IFN-gamma-induced human MRC5 cells at 20 uM pretreated for 1 hr followed by IFN-gamma stimulation for 3 hrs by Western blot analysis; type: cell-based; outline: as §1
[3] = tested on: MRC5; experiment: Antiinflammatory activity against IFN-gamma-stimulated human MRC5 cells assessed as reduction of TNF-alpha mRNA level at 20 uM incubated for 3 hrs by RT-PCR analysis relative to control; type: functional; set-up: scale not given: the % may be the effect or the level left
Outline: (§2)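 MRC-5 cells cultured in DMEM with 10% FBS at 37 °C, 5% CO2, then stimulated with or without 20 ng/mL IFN-γ in presence or absence of test agent for 3 h. Competitive RT-PCR; targets amplified 25 cycles (annealing 57 °C). Band densitometry expressed relative to β-actin mRNA. Mean ± SD.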

[4] = Cytotoxicity against human MRC5 cells assessed as cell survival rate at 158 uM after 24 hrs by MTT assay; type: cell-based; conditions: read-out: Survival
Outline: (§3)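 Cells treated for 24 h with test agent (0–400 μM) or rifampicin (0–16 μM), then MTT assay. Survival taken as A570 of treated cells over A570 of untreated cells, as a percentage. Average of triplicates from three independent experiments.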

[5] = tested on: Mus musculus; experiment: Antiinflammatory activity against LPS-induced BALB/c mouse lung inflammation model assessed as lowering of IL-6 level at 0.01 to 0.5 mg/kg, ip administered for 1 hr followed by LPS stimulation for 12 hrs relative to vehicle-treated control; type: functional, organism-based
Outline: (§4)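 Female BALB/c mice, 6 weeks old, acclimatised 1 week; 6 groups of 3. Test agent (0.01, 0.1 or 0.5 mg/kg) given ip; 1 h later LPS 10 mg/kg ip in PBS. Sacrifice at 12 h. Whole lungs homogenised in NP-40 lysis buffer at 4 °C and centrifuged. Cytokines in supernatant measured by ELISA (OD 450 nm).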

[6] = tested on: Mycobacterium tuberculosis; experiment: Antitubercular activity against Mycobacterium tuberculosis H37Rv P887 at 158 uM incubated for 1 to 9 days by inverted microscopic analysis; type: functional
Outline: (§5)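 Bacteria immobilised in 0.5% agarose within microfluidic channels of a 96-well chip. Compound (0–632 μM; rifampicin 0–19.4 μM) supplied in Middlebrook 7H9 with 10% OADC and allowed to diffuse in. Incubated at 37 °C; channel boundary imaged by inverted microscopy (40×) at 1, 3, 5, 7 and 9 days. MIC90 taken as lowest concentration giving 90% growth inhibition. Triplicate.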

[7] = Cytotoxicity against human HaCaT cells assessed as cell survival rate at 400 uM after 24 hrs by MTT assay; type: cell-based; conditions: read-out: Survival; outline: as §3
[8] = tested on: MRC5; experiment: Antiinflammatory activity against IFN-gamma-stimulated human MRC5 cells assessed as reduction of IL-6 mRNA level at 20 uM incubated for 3 hrs by RT-PCR analysis relative to control; type: functional; set-up: scale not given: the % may be the effect or the level left; outline: as §2
[9] = Toxicity in mouse at 0.01 to 0.5 mg/kg assessed as death; type: organism-based; conditions: in vivo
[10] = tested on: MRC5; experiment: Antiinflammatory activity against IFN-gamma-stimulated human MRC5 cells assessed as reduction of IL-12 mRNA level at 20 uM incubated for 3 hrs by RT-PCR analysis relative to control; type: functional; set-up: scale not given: the % may be the effect or the level left; outline: as §2
[11] = tested on: Mycobacterium tuberculosis; experiment: Antitubercular activity against XDR Mycobacterium tuberculosis X24 incubated for 1 to 9 days by inverted microscopic analysis; type: functional; outline: as §5
[12] = tested on: MRC5; experiment: Antiinflammatory activity against IFN-gamma-stimulated human MRC5 cells assessed as reduction of MMP-1 mRNA level at 20 uM incubated for 3 hrs by RT-PCR analysis relative to control; type: functional; set-up: scale not given: the % may be the effect or the level left; outline: as §2
[13] = Toxicity in mouse at 0.01 to 0.5 mg/kg assessed as twisting; type: organism-based; conditions: in vivo
[14] = Toxicity in mouse at 0.01 to 0.5 mg/kg assessed as weight loss; type: organism-based; conditions: in vivo
[15] = Toxicity in mouse at 0.01 to 0.5 mg/kg assessed as irritability; type: organism-based; conditions: in vivo
[16] = Toxicity in mouse at 0.01 to 0.5 mg/kg assessed as change in AST level; type: organism-based; conditions: in vivo
Outline: (§6)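 BALB/c mice, 3 per group, given 0.01, 0.1 or 0.5 mg/kg ip; LPS 10 mg/kg ip 1 h later. Sacrificed at 12 h. Serum AST, ALT and BUN measured on an automated clinical analyser. Mean ± SD.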

[17] = biological target: Mitogen-activated protein kinase 8/9 (Homo sapiens) (UniProt P45983+P45984); experiment: Downregulation of JNK1/2 phosphorylation in IFN-gamma-induced human MRC5 cells at 20 uM pretreated for 1 hr followed by IFN-gamma stimulation for 3 hrs by Western blot analysis; type: cell-based; outline: as §1
Sequence of Mitogen-activated protein kinase 8/9 (Homo sapiens) (P45983 whole entry, looked up): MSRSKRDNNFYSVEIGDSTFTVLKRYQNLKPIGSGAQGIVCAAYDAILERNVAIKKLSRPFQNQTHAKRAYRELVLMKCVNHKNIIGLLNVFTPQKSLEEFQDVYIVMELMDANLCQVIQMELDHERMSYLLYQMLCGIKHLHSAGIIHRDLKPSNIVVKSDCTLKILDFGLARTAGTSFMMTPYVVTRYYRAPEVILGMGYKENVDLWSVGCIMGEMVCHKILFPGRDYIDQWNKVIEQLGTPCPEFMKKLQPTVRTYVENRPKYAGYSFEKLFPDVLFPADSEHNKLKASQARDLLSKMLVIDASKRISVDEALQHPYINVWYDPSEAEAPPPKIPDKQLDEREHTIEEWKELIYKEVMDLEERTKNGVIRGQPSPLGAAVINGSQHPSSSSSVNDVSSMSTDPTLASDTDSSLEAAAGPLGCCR
Sequence of Mitogen-activated protein kinase 8/9 (Homo sapiens) (P45984 whole entry, looked up): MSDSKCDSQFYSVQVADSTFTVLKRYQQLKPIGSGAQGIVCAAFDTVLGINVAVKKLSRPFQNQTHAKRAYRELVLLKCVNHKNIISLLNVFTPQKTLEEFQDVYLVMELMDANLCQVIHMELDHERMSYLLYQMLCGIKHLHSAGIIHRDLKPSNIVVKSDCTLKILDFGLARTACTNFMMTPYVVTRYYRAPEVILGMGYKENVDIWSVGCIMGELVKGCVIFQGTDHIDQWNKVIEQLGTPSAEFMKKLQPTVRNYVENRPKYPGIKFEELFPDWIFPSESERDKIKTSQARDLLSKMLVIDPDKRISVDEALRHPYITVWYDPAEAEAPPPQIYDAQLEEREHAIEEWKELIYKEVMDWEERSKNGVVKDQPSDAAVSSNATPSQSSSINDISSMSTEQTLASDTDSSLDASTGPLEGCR

[18] = biological target: T1, MAP kinase p38 (Homo sapiens); experiment: Binding affinity to human C-terminally His-tagged p38 expressed in Escherichia coli BL21 by fluorescence quenching based spectrofluorometric analysis
Outline: (§7)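 C-terminally His6-tagged ERK1 or p38 MAPK expressed in E. coli and purified. Protein at 10 μM in 50 mM sodium phosphate, 100 mM NaCl, pH 8.0, titrated with ligand to 1:10 protein:ligand. Excitation 290 nm, emission 290–500 nm. Binding constant K derived from fluorescence quenching.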

[19] = tested on: MRC5; experiment: Antiinflammatory activity against IFN-gamma-stimulated human MRC5 cells assessed as reduction of IL-1beta mRNA level at 20 uM incubated for 3 hrs by RT-PCR analysis relative to control; type: functional; set-up: scale not given: the % may be the effect or the level left; outline: as §2
[20] = tested on: Mycobacterium tuberculosis; experiment: Antitubercular activity against MDR Mycobacterium tuberculosis M22 incubated for 1 to 9 days by inverted microscopic analysis; type: functional; outline: as §5
[21] = biological target: Mitogen-activated protein kinase 3 (Homo sapiens) (UniProt P27361); experiment: Binding affinity to human ERK1 expressed in Escherichia coli BL21 by fluorescence quenching based spectrofluorometric analysis; outline: as §7
Sequence of Mitogen-activated protein kinase 3 (Homo sapiens) (P27361 whole entry): as the sequence (P27361 whole entry, looked up) above

[22] = Lipophilicity, logP of the compound; type: physicochemical; conditions: octanol/water
[23] = Cytotoxicity against human MRC5 cells assessed as cell survival rate at 316 uM after 24 hrs by MTT assay; type: cell-based; conditions: read-out: Survival; outline: as §3
[24] = Cytotoxicity against mouse NIH/3T3 cells assessed as cell survival rate at 316 uM after 24 hrs by MTT assay; type: cell-based, NIH3T3; conditions: read-out: Survival; outline: as §3
[25] = Cytotoxicity against human HaCaT cells assessed as cell survival rate at 158 uM after 24 hrs by MTT assay; type: cell-based; conditions: read-out: Survival; outline: as §3
[26] = tested on: Mycobacterium tuberculosis; experiment: Antitubercular activity against XDR Mycobacterium tuberculosis X59 incubated for 1 to 9 days by inverted microscopic analysis; type: functional; outline: as §5
[27] = Toxicity in mouse at 0.01 to 0.5 mg/kg assessed as breathing; type: organism-based; conditions: in vivo
[28] = tested on: Mycobacterium tuberculosis; experiment: Antitubercular activity against MDR Mycobacterium tuberculosis X23 incubated for 1 to 9 days by inverted microscopic analysis; type: functional
[29] = tested on: Mycobacterium tuberculosis; experiment: Antitubercular activity against Mycobacterium tuberculosis H37Rv P887 incubated for 1 to 9 days by inverted microscopic analysis; type: functional; outline: as §5
[30] = Toxicity in mouse at 0.01 to 0.5 mg/kg assessed as change in ALT level; type: organism-based; conditions: in vivo; outline: as §6
[31] = tested on: Mus musculus; experiment: Antiinflammatory activity against LPS-induced BALB/c mouse lung inflammation model assessed as lowering of IL-1beta level at 0.01 to 0.5 mg/kg, ip administered for 1 hr followed by LPS stimulation for 12 hrs relative to vehicle-treated control; type: functional, organism-based; outline: as §4
[32] = tested on: MRC5; experiment: Antiinflammatory activity against IFN-gamma-stimulated human MRC5 cells assessed as reduction of TNF-alpha production at 5 uM after 24 hrs by ELISA relative to control; type: functional; set-up: scale not given: the % may be the effect or the level left
Outline: (§8)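 MRC-5 cells stimulated with IFN-γ and exposed to test agent for 24 h. TNF-α and IL-12 in culture media measured by sandwich ELISA: capture antibody coated overnight at 4 °C, blocking 1 h, sample 2 h at RT, detection antibody 1 h, TMB substrate, stopped with 1 N H2SO4, OD 450 nm. Mean ± SD of at least three independent experiments.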

[33] = Cytotoxicity against human HaCaT cells assessed as cell survival rate at 316 uM after 24 hrs by MTT assay; type: cell-based; conditions: read-out: Survival; outline: as §3
[34] = tested on: MRC5; experiment: Antiinflammatory activity against IFN-gamma-stimulated human MRC5 cells assessed as reduction of IL-12 production at 5 uM after 24 hrs by ELISA relative to control; type: functional; set-up: scale not given: the % may be the effect or the level left; outline: as §8
[35] = tested on: Mus musculus; experiment: Antiinflammatory activity against LPS-induced BALB/c mouse lung inflammation model assessed as lowering of IL-12 level at 0.01 to 0.5 mg/kg, ip administered for 1 hr followed by LPS stimulation for 12 hrs relative to vehicle-treated control; type: functional, organism-based; outline: as §4
[36] = tested on: MRC5; experiment: Antiinflammatory activity against IFN-gamma-stimulated human MRC5 cells assessed as reduction of IL-12 production at 10 uM after 24 hrs by ELISA relative to control; type: functional; set-up: scale not given: the % may be the effect or the level left; outline: as §8
[37] = Cytotoxicity against mouse NIH/3T3 cells assessed as cell survival rate at 158 uM after 24 hrs by MTT assay; type: cell-based, NIH3T3; conditions: read-out: Survival; outline: as §3
[38] = tested on: Mus musculus; experiment: Antiinflammatory activity against LPS-induced BALB/c mouse lung inflammation model assessed as lowering of IFN-gamma level at 0.01 to 0.5 mg/kg, ip administered for 1 hr followed by LPS stimulation for 12 hrs relative to vehicle-treated control; type: functional, organism-based; outline: as §4
[39] = Toxicity in mouse at 0.01 to 0.5 mg/kg assessed as change in BUN level; type: organism-based; conditions: in vivo; outline: as §6
[40] = tested on: MRC5; experiment: Antiinflammatory activity against IFN-gamma-stimulated human MRC5 cells assessed as reduction of TNF-alpha production at 10 uM after 24 hrs by ELISA relative to control; type: functional; set-up: scale not given: the % may be the effect or the level left; outline: as §8
[41] = Cytotoxicity against mouse NIH/3T3 cells assessed as cell survival rate at 400 uM after 24 hrs by MTT assay; type: cell-based, NIH3T3; conditions: read-out: Survival; outline: as §3

COc1cc(-c2oc3cc(O)cc(O)c3c(=O)c2O)ccc1O [ISORHAMNETIN]
Activity [1]: Active
Activity [2]: Active
Activity [3]: 56%
viability at 24 h, 158 µM [4]: 54%
Activity [5]: Active
inhibition at 158 µM [6]: 90%
viability at 24 h, 400 µM [7]: 66%
Activity [8]: 69%
Activity [9]: Non-Toxic
Activity [10]: 76%
MIC90 [11]: 316 µM (≈ 99.9 µg/mL)
Activity [12]: 41%
Activity [13]: Non-Toxic
Activity [14]: Non-Toxic
Activity [15]: Non-Toxic
Activity [16]: Non-Toxic
Activity [17]: inactive
K [18]: 7.6 ×10⁶ /M
Activity [19]: 39%
MIC90 [20]: 316 µM (≈ 99.9 µg/mL)
K [21]: 4.46 ×10⁶ /M
logP [22]: 1.86
viability at 24 h, 316 µM [23]: 47%
viability at 24 h, 316 µM [24]: 63%
viability at 24 h, 158 µM [25]: 90%
MIC90 [26]: 316 µM (≈ 99.9 µg/mL)
Activity [27]: Non-Toxic
MIC90 [28]: 316 µM (≈ 99.9 µg/mL)
MIC90 [29]: 158 µM (≈ 50 µg/mL)
Activity [30]: Non-Toxic
Activity [31]: Active
Activity [32]: 37.5%
viability at 24 h, 316 µM [33]: 71%
Activity [34]: 45%
Activity [35]: Active
Activity [36]: 50%
viability at 24 h, 158 µM [37]: 78%
Activity [38]: Active
Activity [39]: Non-Toxic
Activity [40]: 43.75%
viability at 24 h, 400 µM [41]: 58%

COc1ccc(-c2oc3cc(O)cc(O)c3c(=O)c2O)cc1O [TAMARIXETIN]
MIC90 [11]: > 632 µM
K [18]: 4.64 ×10⁴ /M
MIC90 [20]: 632 µM (≈ 200 µg/mL)
K [21]: 6.31 ×10⁴ /M
logP [22]: 1.86
MIC90 [26]: > 632 µM
MIC90 [28]: 632 µM (≈ 200 µg/mL)
MIC90 [29]: 632 µM (≈ 200 µg/mL)
